The source of these data is ChEMBL document CHEMBL4396878, “Mechanisms of Specific versus Nonspecific Interactions of Aggregation-Prone Inhibitors and Attenuators” (J Med Chem, 2019).

Active and inactive are the calls of the source. The rule behind the calls is not given here.

Data set [1] deals with T1, Rap guanine nucleotide exchange factor 3 (Homo sapiens, UniProt O95398).
T1 sequence (O95398 whole entry): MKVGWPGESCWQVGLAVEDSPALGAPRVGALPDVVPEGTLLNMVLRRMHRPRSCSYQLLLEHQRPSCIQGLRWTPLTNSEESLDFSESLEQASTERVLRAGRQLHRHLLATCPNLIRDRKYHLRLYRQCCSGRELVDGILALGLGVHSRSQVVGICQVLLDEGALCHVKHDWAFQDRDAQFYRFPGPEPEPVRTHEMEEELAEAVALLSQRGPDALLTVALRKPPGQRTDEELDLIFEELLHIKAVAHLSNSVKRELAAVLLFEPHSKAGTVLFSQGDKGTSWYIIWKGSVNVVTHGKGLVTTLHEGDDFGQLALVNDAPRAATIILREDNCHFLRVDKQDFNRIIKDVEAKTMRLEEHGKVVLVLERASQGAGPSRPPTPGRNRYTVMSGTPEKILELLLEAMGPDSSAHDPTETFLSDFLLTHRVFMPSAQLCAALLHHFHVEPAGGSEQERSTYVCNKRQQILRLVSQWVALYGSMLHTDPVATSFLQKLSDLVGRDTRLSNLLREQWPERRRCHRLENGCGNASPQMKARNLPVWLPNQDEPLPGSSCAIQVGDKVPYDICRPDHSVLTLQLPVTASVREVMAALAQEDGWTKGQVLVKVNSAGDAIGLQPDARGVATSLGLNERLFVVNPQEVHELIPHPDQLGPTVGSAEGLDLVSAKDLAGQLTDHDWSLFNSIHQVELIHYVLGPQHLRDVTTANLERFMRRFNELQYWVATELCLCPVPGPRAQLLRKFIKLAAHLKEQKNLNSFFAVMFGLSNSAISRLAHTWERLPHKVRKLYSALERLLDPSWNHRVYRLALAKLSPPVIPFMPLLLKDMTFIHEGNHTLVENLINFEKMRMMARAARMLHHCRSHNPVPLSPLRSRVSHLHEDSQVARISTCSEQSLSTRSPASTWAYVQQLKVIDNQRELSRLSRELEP
The data set is described as follows: Inhibition of 8-NBD-cAMP binding to human EPAC1 cAMP binding domain (149 to 318 residues) by fluorescence assay.

Data set [2] deals with T2, Rap guanine nucleotide exchange factor 3 (Homo sapiens) (UniProt O95398).
T2 sequence (whole entry): T1 sequence (O95398 whole entry)
Put plainly: Binding affinity to human EPAC1 cAMP binding domain (149 to 318 residues) at 100 uM in presence of triton X-100 by [15N-1H]HSQC spectroscopic analysis.

In data set [3] the target is T2, Rap guanine nucleotide exchange factor 3 (Homo sapiens). The data set is described as follows: Binding affinity to human EPAC1 cAMP binding domain (149 to 318 residues) assessed as increase in peak intensity in presence of human serum albumin by [15N-1H]HSQC spectroscopic analysis relative to control.
Data set [4] in a line: Aggregation property of the compound in NMR buffer at 250 uM by surface plasmon resonance analysis. The data set is classed as physicochemical. The essentials: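 SPR on a nonfunctionalized gold nanoparticle sensor; samples in NMR buffer with DMSO at 1.25%, injected at 33 μL/min alongside matched DMSO controls (with HSA where present, 25 μM), in duplicate. Surface regenerated only after HSA-containing injections.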
On the technique in general: In SPR one partner is held on a chip, and binding of the other changes the refractive index at the surface.

The nature of data set [5]: Binding affinity to Triton-X 100 assessed as change in chemical shift at 100 uM by 1H-NMR spectra analysis.
Data set [6] addresses T2, Rap guanine nucleotide exchange factor 3 (Homo sapiens). Put plainly: Ratio of apparent Kd for binding affinity to human EPAC1 cAMP binding domain (149 to 318 residues) in presence of human serum albumin to apparent Kd for binding affinity to human EPAC1 cAMP binding domain (149 to 318 residues) in absence of human serum albumin.
Data set [7] can be described thus: Aggregation property of the compound in NMR buffer assessed as micellar morphology at 200 uM by uranyl acetate staining-based transmission electron microscopic analysis. The data set is classed as physicochemical.
A short description of data set [8]: Binding affinity to Triton-X 100 assessed as intra-molecular saturation transfer at 100 uM at 6.61 ppm by STD spectra analysis. The essentials: (§1)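 STD NMR, saturation by a train of 40 Gaussian pulses of 50 ms each; selective on-resonance irradiation at the stated ppm (TX at 7.48 ppm), off-resonance at 30 ppm, interleaved and subtracted by phase cycling. 32K points, 16 ppm width centred at 4.7 ppm, 256 scans, 16 dummy scans, 0.1 s recycle delay (~15 min); 3 Hz exponential line broadening.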

Data set [9] addresses T2, Rap guanine nucleotide exchange factor 3 (Homo sapiens). Put plainly: Binding affinity to human EPAC1 cAMP binding domain (149 to 318 residues) assessed as intensity loss using aggregate form of compound by [15N-1H]HSQC spectroscopic analysis.
Data set [10] in a line: Binding affinity to Triton-X 100 assessed as change in chemical shift for aggregate formation at 100 to 300 uM by 1H-NMR analysis.
Data set [11] concerns the target T2, Rap guanine nucleotide exchange factor 3 (Homo sapiens). The data set is described as follows: Binding affinity to human EPAC1 cAMP binding domain (149 to 318 residues) assessed as change in chemical shift at 50 to 250 uM using aggregate form of compound by [15N-1H]HSQC spectroscopic analysis.
The target of data set [12] is T3, Albumin (Homo sapiens, UniProt P02768). Put plainly: Displacement of dansylated phenylalanine from human serum albumin by fluorescence assay. Conditions: read-out: Kd(app). The essentials: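 Competition of ligand against 100 μM dansyl-phenylalanine (binds Sudlow sites 1 and 2) bound to 2.5 μM HSA. Excitation 370 nm, emission 480 nm. Fractional saturation modelled with two sites, free HSA assumed negligible; least-squares fit with no further ESI sites, giving maximum apparent dissociation constants.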

In data set [13] the target is T1, Rap guanine nucleotide exchange factor 3. The data set is described as follows: Binding affinity to human EPAC1 cAMP binding domain (149 to 318 residues) using monomeric form of compound by [15N-1H]HSQC spectroscopic analysis.
Data set [14] concerns the target T2, Rap guanine nucleotide exchange factor 3 (Homo sapiens). The data set is described as follows: Binding affinity to human EPAC1 cAMP binding domain (149 to 318 residues) assessed as increase in peak intensity at 100 uM in presence of human serum albumin by [15N-1H]HSQC spectroscopic analysis relative to control.
A short description of data set [15]: Binding affinity to Triton-X 100 assessed as inter-molecular saturation transfer at 100 uM at 6.61 ppm by STD spectra analysis. The essentials: as §1
The nature of data set [16]: Aggregation property of the compound assessed as shift in peak width by 1H-NMR analysis. The data set is classed as physicochemical. The essentials:
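Line widths, chemical shifts and peak intensities tracked; CAC taken as the concentration where intensities deviate from linear dependence, or, for line width, the minimal concentration that increases peak width.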

Data set [17] has as its target T2, Rap guanine nucleotide exchange factor 3 (Homo sapiens). Put plainly: Binding affinity to human EPAC1 cAMP binding domain (149 to 318 residues) at 200 to 300 uM in presence of triton X-100 using aggregate form of compound by [15N-1H]HSQC spectroscopic analysis.
Data set [18] addresses T3, Albumin. Put plainly: Displacement of ANS from human serum albumin up to 50 uM by fluorescence assay. The essentials: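 Fluorescence competition: 2.5 μM HSA with 5 or 100 μM ANS, ligand added over a concentration range. Excitation 360 nm; emission read at 460 and 480 nm to check for blue shift. Signal normalized between ANS alone (minimum) and HSA:ANS (maximum).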

Data set [19] addresses T3, Albumin. The data set is described as follows: Binding affinity to human serum albumin assessed as inhibition of compound aggregation at 500 uM by surface plasmon resonance analysis.

T3 sequence (P02768 whole entry): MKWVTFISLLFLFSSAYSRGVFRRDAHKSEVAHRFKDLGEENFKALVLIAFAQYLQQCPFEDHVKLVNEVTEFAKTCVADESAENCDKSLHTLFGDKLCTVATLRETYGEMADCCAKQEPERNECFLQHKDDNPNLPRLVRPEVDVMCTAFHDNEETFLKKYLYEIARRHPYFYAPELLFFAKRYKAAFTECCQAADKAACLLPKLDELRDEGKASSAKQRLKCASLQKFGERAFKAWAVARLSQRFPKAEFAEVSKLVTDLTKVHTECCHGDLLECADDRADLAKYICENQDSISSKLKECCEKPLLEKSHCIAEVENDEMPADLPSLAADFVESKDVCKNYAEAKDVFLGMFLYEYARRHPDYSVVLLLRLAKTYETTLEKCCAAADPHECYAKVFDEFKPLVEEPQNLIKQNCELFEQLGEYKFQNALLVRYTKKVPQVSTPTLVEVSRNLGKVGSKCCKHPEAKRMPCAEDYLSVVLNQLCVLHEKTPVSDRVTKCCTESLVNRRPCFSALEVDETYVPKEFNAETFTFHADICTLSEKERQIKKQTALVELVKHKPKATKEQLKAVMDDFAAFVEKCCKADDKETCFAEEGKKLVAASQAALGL

On to `CC(C)(C)c1cc(C(=O)/C(C#N)=N/Nc2cccc(Cl)c2)no1`, for which the Kd was 20 µM in data set [1], 0.099 µM in data set [12] and 20 µM in data set [13]. Moreover, the result in data set [2], in data set [5], in [8], in data set [9], in data set [10] and in [11] was Active. Further, the result in data set [15] and in data set [17] was Active. The Activity was 30 to 40% in [3]; “Active” in data set [4]; “Active” in [7]; 44% in [14]; “Not Active” in data set [16]; “Active” in data set [18]. Also, the result in [6] was inactive. Further, in data set [19], the “inhibition (INH)” value is on record as “Not Active”.
